Screening data: PubChem, several laboratories
ROMK mod – ROMK potassium channel modulators, primary screen, cell-based, thallium flux, MLSMR library | ATP-sensitive inward rectifier potassium channel 1 (Homo sapiens), P48048 | Tet-inducible ROMK, thallium flux fluorescence; actives lie on both sides | B-score at 10 µM | 130,000 compounds, 2% hits | AID 1918, 2009;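 active = signal ratio slope over the read window, or its plate-corrected B-score, at least 3 SD from the plate mean, either direction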;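 also: B-score of the F/F0 ratio slope over 7 to 12 s after thallium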
ABCG2 inh – ABCG2 efflux pump inhibitors, primary screen, multiplex with ABCB1, IgMXP3 cells, flow cytometry. 190,000 compounds, 0.1% hits. JC-1 efflux. AID 1325, 2008. Broad substrate specificity ATP-binding cassette transporter ABCG2 (Homo sapiens), Q9UNQ0. inhibition, % at 6.6 µM;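 active = inhibition above 80%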;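 also: 0% = DMSO and 100% = nicardipine control wells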
Target sequence (Q9UNQ0 whole entry, looked up): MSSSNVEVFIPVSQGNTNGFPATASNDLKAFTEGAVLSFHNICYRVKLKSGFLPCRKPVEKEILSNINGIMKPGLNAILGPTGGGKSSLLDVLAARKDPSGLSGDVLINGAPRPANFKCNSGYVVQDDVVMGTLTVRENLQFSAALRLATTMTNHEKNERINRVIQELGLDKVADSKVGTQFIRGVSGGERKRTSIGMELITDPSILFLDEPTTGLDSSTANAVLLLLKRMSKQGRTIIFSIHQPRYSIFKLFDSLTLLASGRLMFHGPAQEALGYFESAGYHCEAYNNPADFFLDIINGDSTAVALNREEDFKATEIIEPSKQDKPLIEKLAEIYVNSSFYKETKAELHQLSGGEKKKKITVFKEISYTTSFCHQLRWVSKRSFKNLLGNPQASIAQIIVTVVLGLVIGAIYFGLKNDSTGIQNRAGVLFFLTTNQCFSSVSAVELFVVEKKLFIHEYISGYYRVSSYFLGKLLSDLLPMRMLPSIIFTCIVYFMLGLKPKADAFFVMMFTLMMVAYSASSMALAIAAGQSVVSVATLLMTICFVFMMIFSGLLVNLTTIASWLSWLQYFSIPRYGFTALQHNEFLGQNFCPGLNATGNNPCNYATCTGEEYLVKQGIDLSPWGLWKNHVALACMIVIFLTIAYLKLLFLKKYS
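Test system: IgMXP3 (ABCG2) plus far-red-tagged CCRF-Adr (ABCB1) cells. Reagent: JC-1 dye as substrate. Timing: 10 min exposure at 25 °C with rotation, no wash. Measured by: flow cytometric JC-1 green MFI at 530 nm. Read-out: percent efflux inhibition, scaled nicardipine 100% to DMSO 0%. Control set: nicardipine and DMSO wells.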
Biofilm kill mix – clotrimazole potentiators killing C. albicans biofilm, primary screen, 4-compound mixtures; C. albicans biofilm persisters + clotrimazole, fluorescence viability; primary screen in compound mixtures of four per well; inhibition, % at 7.6 µM; 120,000 compounds, 0.02% hits; AID 1242, 2008;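 active = inhibition above 30.3% in the primary screen of four-compound pools, then above 30% when the compound was retested; inconclusive = passed the primary limit but could not be retested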;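 also: compounds exposed to preformed 24 h biofilms for 48 h; 0% = untreated biofilm control and 100% = clotrimazole plus chlorhexidine kill blank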
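Assay system: C. albicans biofilms / Medium: RPMI/MOPS medium, pH 7.0 / Schedule: biofilm formation 24 h, compound exposure 48 h, 37 °C / Measured by: Alamar Blue fluorescence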
ABCB1 block – ABCB1 efflux pump inhibitors, primary screen, cell-based, multiplex, flow cytometry, ABCG2 counter-screen; ATP-dependent translocase ABCB1 (Homo sapiens), P08183; CCRF-Adr cells, JC-1 efflux; inhibition, % at 6.6 µM; 190,000 compounds, 0.067% hits; in the data active = inhibition above about 40%;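 also: 0% = vehicle and 100% = reference inhibitor; higher value means more JC-1 retained so stronger ABCB1 efflux block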
zfTRPN1 agonist – zebrafish TRPN1 channel agonists, primary screen, cell-based, HEK293, calcium fluorescence; HEK293 zebrafish TRPN1-YFP, Fluo-8 calcium fluorescence; 100% = response to 87 µM carbachol; activation, % at 3 µM; 220,000 compounds, 0.18% hits; AID 1424, 2008;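 active = activation above its plate's cutoff, the mean activation of test wells on that plate plus 3 SD, cut at about 19% in these data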;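 also: 0% = DMSO alone and 100% = 87 µM carbachol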
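Assay system: Zebrafish TRPN1-YFP in HEK293 cells | Incubation: Dye loading 1 h at 37 °C, then 30 min room temperature | Measured by: Kinetic Fluo-8 fluorescence, ex 470-495, em 515-575 nm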
TRPML3 ag – human TRPML3 channel agonists, primary screen, cell-based, HEK293 TRPML3-YFP, Fluo-8 calcium fluorescence, 3 µM; AID 1448, 2008; 100% = the carbachol control signal; 220,000 compounds, 0.29% hits; activation, % at 3 µM; Mucolipin-3 (Homo sapiens), Q8TDD5;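 active = activation above its plate's cutoff, the mean activation of the plate's test wells plus 3 SD, cut at about 12% in these data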;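 also: 0% = DMSO only wells and 100% = carbachol wells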
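Material: HEK293 cells stably carrying human TRPML3-YFP; compound dosing: single dose, 3 µM final nominal compound, 0.3% DMSO final; incubation: 1-h 37 °C dye load, 5-s basal, 120-s post-compound reads; technique: Fluo-8 intracellular calcium fluorescence, excitation 470-495 nm, emission 515-575 nm; read-out basis: percent activation from peak-to-basal fluorescence ratio, scaled between DMSO and carbachol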
ROMK retest – ROMK channel modulator hit retest, confirmation, cell-based, thallium flux, duplicate, resupplied hits; AID 1917, 2009; fluorescence ratio; active compounds read low; shares compounds with ROMK mod; normalized thallium flux (F/F0 slope) at 10 µM; 3,000 compounds, 54% hits;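 active = Flux at 10 µM at least 3 SD below or above vehicle control mean in one or both replicates; inconclusive = no clear call, values can overlap the other calls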
The depositor's hits bear a star; ? = inconclusive; . = not tested or not shown. Many of the other results were omitted from the sample, so hits are more common in it than they were.

SMILES	ROMK mod	ABCG2 inh	Biofilm kill mix	ABCB1 block	zfTRPN1 agonist	TRPML3 ag	ROMK retest
CCOC(=O)C1=C(C)N=C2SCCC(=O)N2[C@@H]1/C=C/c1ccccc1	.	1	.	0	-1	-1	.
COc1ccc(-c2c(NC(=O)c3ccco3)n(C)c3ccccc3c2=O)cc1	3.7*	6	.	1	0	0	0.079
O=C1c2oc3ccc(F)cc3c(=O)c2C(c2cccc(O)c2)N1CCCN1CCOCC1 (centres undefined)	-2.3*	2	-6	0	0	0	0.075
O=C(Nc1ccccc1F)NC1CCN(Cc2nnnn2Cc2ccc(F)cc2)CC1	-2.7	1	.	0	1	-1	.
COc1ccc(Cn2nnnc2C(c2ccccc2Cl)N2CCN(C3CCCC3)CC2)cc1 (centres undefined)	-4.8*	-2	.	-1	0	1	0.051*
Cc1c(NC(=S)NC(=O)c2ccc(-c3ccc(Cl)cc3)o2)cccc1C(=O)O	3.5*	0	26	0	-1	-1	0.089
CCNC(=S)N1CCc2ccccc2C1	-0.59	1	1	0	-1	1	.
CC(NC(=O)CC12CC3CC(CC(C3)C1)C2)C(=O)O (centres undefined)	2.1*	1	.	0	3	1	0.091
O=C(NNc1cccc([N+](=O)[O-])c1)/C(=C\c1cccnc1)NC(=O)c1ccccc1	.	.	12	.	1	1	.
O=C(NNC(=S)Nc1ccc(Cl)cc1Cl)c1ccc(N2CCOCC2)c([N+](=O)[O-])c1	1.7	1	15	.	0	0	.
CC1CN(S(=O)(=O)c2cccc(C(=O)Nc3ccc4c(c3)CCC4)c2)CC(C)O1 (centres undefined)	-0.67	4	18	1	1	0	.
N#C/C(=C\C1=C(N2CCOCC2)C(=C/c2cccc([N+](=O)[O-])c2)/CC1)C(=O)Nc1ccccc1F	-3.4*	2	13	1	0	1	0.061*
CNS(=O)(=O)c1ccc(C(C)(C)C)cc1	-0.18	1	21	0	0	0	.
O=S(=O)(/C(=C/c1ccc(C(F)(F)F)cc1)c1nc2ccccc2[nH]1)c1ccccc1	-4.3*	14	7	20	0	2	0.051*
COc1ccc(Oc2ccc(/C=C/C(=O)c3cccc(OC)c3)cc2[N+](=O)[O-])cc1	0.11	12	11	1	2	1	.
O=C1N/C(=C/c2ccc(N3CCOCC3)o2)C(=O)N1c1cccc(Cl)c1	-4.9*	2	15	0	0	1	0.039*
CCOc1ccc(-n2c(COc3ccc(C)cc3)nnc2SCC(N)=O)cc1	1.1	3	.	0	1	1	.
COc1cc2cc(C(c3nnnn3C(C)(C)C)N3CCc4ccccc4C3)c(=O)[nH]c2cc1OC (centres undefined)	-3.6*	9	.	2	2	1	?
CCC1Oc2ccc(C)cc2N(CC(=O)N(Cc2ccc(C)o2)C2CC(C)(C)NC(C)(C)C2)C1=O (centres undefined)	-6.9*	3	16	0	1	0	0.059*
CC(C)(C)c1cc(C(=O)NCc2cc(F)cc3c2OCOC3)n(Cc2ccccc2)n1	.	.	19	.	-2	0	0.08
NC(CCC(=O)O)C12CC3CC(CC(C3)C1)C2 (centres undefined)	2.5*	7	10	2	2	0	?
Cc1ccc2[nH]c3c(NCc4ccco4)ncnc3c2c1	-3.4*	3	.	0	8	5	0.065*
Clc1ccccc1OCc1nnc(-c2ccccc2Br)o1	.	5	.	0	0	-1	.
CCOc1ccc2nnnn2n1	0.58	1	.	0	0	0	.
CCc1cccc(CC)c1NC(=O)CSc1nc2ccc(N3C(=O)C4C(C3=O)[C@H]3C=C[C@@H]4C3)cc2s1 (some centres undefined)	.	26	14	6	3	1	.
SMILES	ROMK mod	ABCG2 inh	Biofilm kill mix	ABCB1 block	zfTRPN1 agonist	TRPML3 ag	ROMK retest
Cc1cc(C)nc(SCc2nnc(SCC(=O)Nc3ccc(Cl)c(C(F)(F)F)c3)o2)n1	-3.9*	8	.	2	0	0	0.064*
Cc1ccccc1C(=O)NCC(=O)O	-0.0041	-1	23	0	0	1	.
CCc1ccc(NC(=O)CNC(=O)c2cn(-c3ccccc3OC)c(=O)c3ccccc23)cc1	-0.95	-1	.	0	0	0	.
COc1ccc(CC(=O)N2CCCc3ccccc32)cc1	.	5	.	0	-1	-1	0.077
Cc1cc(/C=N/Nc2nc(N)ncc2[N+](=O)[O-])c(C)n1-c1ccccc1F	.	.	10	.	3	1	.
CCCCn1c(=N)n(CC(=O)c2ccco2)c2ccccc21	.	-1	.	0	0	-1	.
CCC(C)(C)n1nnnc1C(C(C)C)N(CCCO)Cc1cc2cc(C)ccc2[nH]c1=O (centres undefined)	.	5	.	1	0	0	.
COc1ccccc1NS(=O)(=O)c1cccc(N=C2N=C(N)c3ccccc32)c1	.	12	15	1	1	0	0.081
O=C(NNC1=C(C(=O)C(F)(F)F)CCC1)c1cccc(Cl)c1	5.8*	-1	.	0	-1	0	0.089
O=C(c1ccccc1)c1c[nH]c(C(=O)NNc2cccc(Cl)n2)c1	2*	1	2	0	0	0	0.074
CC(/C=N/NC(=O)c1cc(-c2cccnc2)nc2c1c(C)nn2-c1ccccc1)=C\c1ccccc1	.	12	26	3	1	0	?
CCC(=C(c1ccc(OC)cc1)c1ccc(OC)cc1)c1cn(CC(O)CN2CCN(C)CC2)c2ccccc12 (centres undefined)	-1.2	3	.	3	2	1	.
Cn1ncc(N=Cc2c(O)ccc3ccccc23)c1C(=O)Nc1cccc(Cl)c1	-2.8	9	12	1	0	1	.
NC(=O)c1c(NC(=O)CSc2nnc(Cc3ccccc3)n2Cc2ccco2)sc2c1CCC2	-3.7*	3	.	1	0	0	0.053*
C[C@@H]1CN=C2N(CCNC(=O)CCC3CCCCC3)[C@H](Cc3ccc(O)cc3)CN21	.	2	20	1	0	0	.
